Results from ChEMBL document CHEMBL3352599, “Radiosynthesis and biological evaluation of a novel enoyl-ACP reductase inhibitor for Staphylococcus aureus” (Eur J Med Chem, 2014).
≈ marks a conversion by molar mass, not a printed value.

Key:
[1] = Cmax in Swiss Webster mouse at 10 mg/kg, iv by LC/MS/MS analysis; format: ADME, organism-based; set-up: dose 10 mg/kg, route intravenous; conditions: in vivo
Outline: (§1)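 Healthy Swiss Webster mice received a single dose, either 10 mg/kg iv or 40 mg/kg sc. Blood was drawn at 5, 15 and 30 min and 1, 2, 4, 7 and 24 h (n = 3). Each mouse gave two consecutive samples, retro-orbital then cardiac puncture, into EDTA. Plasma was deproteinized with acetonitrile and analysed by LC-MS/MS. Parameters came from noncompartmental analysis. sc bioavailability was calculated after dose normalization.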

[2] = AUC (0 to infinity) in Swiss Webster mouse at 10 mg/kg, iv by LC/MS/MS analysis; format: ADME, organism-based; set-up: time infinity, dose 10 mg/kg, route intravenous; conditions: plasma; outline: as §1
[3] = test system: Staphylococcus aureus; assay: Antibacterial activity against methicillin-resistant Staphylococcus aureus BAA1762 infected in Swiss Webster thigh infection model assessed as remaining bacterial burden at 40 mg/kg, sc administered 1 hr post challenge (reference value: 9 log10 CFU); conditions: route subcutaneous
[4] = test system: Staphylococcus aureus; assay: Antibacterial activity against Staphylococcus aureus; format: functional
[5] = Ratio of AUC for Swiss Webster mouse at 40 mg/kg, sc to MIC for methicillin-resistant Staphylococcus aureus BAA1762; conditions: route subcutaneous
Outline: (§2)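 Healthy Swiss Webster mice were given a single dose, iv at 10 mg/kg or sc at 40 mg/kg. Blood was taken at 5, 15 and 30 min and 1, 2, 4, 7 and 24 h (n = 3), with EDTA as anticoagulant. Plasma was protein-precipitated with acetonitrile and analysed by LC-MS/MS. AUC0-∞ (h*μg/mL) came from noncompartmental analysis and was divided by MIC (μg/mL).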

[6] = Tmax in Swiss Webster mouse at 10 mg/kg, iv by LC/MS/MS analysis; format: ADME, organism-based; set-up: dose 10 mg/kg, route intravenous; conditions: in vivo; outline: as §1
[7] = Clearance at steady state in Swiss Webster mouse at 10 mg/kg, iv by LC/MS/MS analysis; format: ADME, organism-based; set-up: dose 10 mg/kg, route intravenous; conditions: in vivo; outline: as §1
[8] = Bioavailability in Swiss Webster mouse at 40 mg/kg, sc by LC/MS/MS analysis; format: ADME, organism-based; conditions: in vivo; outline: as §1
[9] = Cmax in Swiss Webster mouse at 40 mg/kg, sc by LC/MS/MS analysis; format: ADME, organism-based; set-up: dose 40 mg/kg, route subcutaneous; conditions: in vivo; outline: as §1
[10] = Mean residence time in Swiss Webster mouse at 10 mg/kg, iv by LC/MS/MS analysis; format: ADME, organism-based; set-up: dose 10 mg/kg, route intravenous; conditions: in vivo; outline: as §1
[11] = Mean residence time in Swiss Webster mouse at 40 mg/kg, sc by LC/MS/MS analysis; format: ADME, organism-based; set-up: dose 40 mg/kg, route subcutaneous; conditions: in vivo; outline: as §1
[12] = AUC (0 to infinity) in Swiss Webster mouse at 40 mg/kg, sc by LC/MS/MS analysis; format: ADME, organism-based; set-up: time infinity, dose 40 mg/kg, route subcutaneous; conditions: plasma; outline: as §1
[13] = Half life in Swiss Webster mouse at 10 mg/kg, iv by LC/MS/MS analysis; format: ADME, organism-based; set-up: dose 10 mg/kg, route intravenous; conditions: in vivo; outline: as §1
[14] = test system: Mus musculus; assay: Apparent volume of distribution in Swiss Webster mouse at 10 mg/kg, iv by LC/MS/MS analysis; format: ADME, organism-based; set-up: dose 10 mg/kg, route intravenous; conditions: in vivo; outline: as §1
[15] = test system: Staphylococcus aureus; assay: Antibacterial activity against methicillin-resistant Staphylococcus aureus BAA1762 infected in Swiss Webster systemic infection model assessed as survival rate at 100 mg/kg, sc administered 1 hr post infection on day 0, day 1 and 2 with 24 hrs dosing interval and measured for additional 4 days (reference value: 0%); format: functional; conditions: route subcutaneous
Outline: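 Mice made neutropenic with ip cyclophosphamide (150 mg/kg day −4, 100 mg/kg day −1). MRSA grown in Mueller Hinton broth at 37 °C to mid-log, washed and diluted in BHI, then given ip at 2×10^7 cells. Compound in ethanol/PEG-400/saline (40/20/40) given sc once daily for 3 days. Vehicle-treated infected controls. Survival checked twice daily for 7 days.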

[16] = test system: Mus musculus; assay: Volume of distribution at steady state in Swiss Webster mouse at 10 mg/kg, iv by LC/MS/MS analysis; format: ADME, organism-based; set-up: dose 10 mg/kg, route intravenous; conditions: in vivo; outline: as §1
[17] = Ratio of AUC for Swiss Webster mouse at 10 mg/kg, iv to MIC for methicillin-resistant Staphylococcus aureus BAA1762; outline: as §2
[18] = Half life in Swiss Webster mouse at 40 mg/kg, sc by LC/MS/MS analysis; format: ADME, organism-based; set-up: dose 40 mg/kg, route subcutaneous; conditions: in vivo; outline: as §1
[19] = test system: Staphylococcus aureus; assay: Antibacterial activity against methicillin-resistant Staphylococcus aureus BAA1762 infected in Swiss Webster thigh infection model assessed as remaining bacterial burden at 100 mg/kg, sc administered 1 hr post challenge (reference value: 9 log10 CFU); conditions: route subcutaneous

With `CCCCCCc1ccc(Oc2ccccc2C#N)c(O)c1` the Cmax [1] was 840 ng/mL, the AUC(0-inf) [2] was 640 ng·h/mL and the “log10 CFU” value [3] was 7. For the same compound, the MIC [4] was 0.5 µg/mL (≈ 1.69 µM), the RatioAUC/MIC [5] was 3.54 and the Tmax [6] was 4.8 min. The clearance [7] was 7.31 mL/min, the bioavailability [8] was 69% and the Cmax [9] was 280 ng/mL. The MRT [10] was 0.65 h, the MRT [11] was 6.47 h and the AUC(0-inf) [12] was 1770 ng·h/mL. It also gave a half-life [13] of 1.01 h, a Vz [14] of 704.1 mL and a survival at 100 mg/kg [15] of 50%. It also gave a Vdss [16] of 475.6 mL, a RatioAUC/MIC [17] of 1.28 and a half-life [18] of 6.17 h. The “log10 CFU” value [19] was 6.
